Data set [1] deals with GM15850. Nature of the data set: Antioxidant activity in FRDA patient derived lymphocyte GM15850 assessed as inhibition of DEM-induced lipid peroxidation at 0.1 to 1 uM pre-incubated for 16 hrs followed by DEM addition for 120 mins by C11-BODIPY581/591 probe based flow cytometry relative to control. In kind it is functional, cell-based. Particulars: Homo sapiens. In short, it runs like this: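 Cells seeded at 5 × 10^5 cells/mL in RPMI-1640 with 15% fetal calf serum and 2 mM glutamine. Compounds added 16 h at 37 °C, 5% CO2. Then 1 μM C11-BODIPY581/591 in phenol red-free medium, 30 min in the dark. 5 mM DEM for 120 min, PBS wash, FL1-H read (488 nm excitation). 10,000 events. Green median fluorescence reported as % of DEM-treated control, n = 3.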
For orientation: Flow cytometry measures light scatter and fluorescence of single cells or particles in a stream.

The test system of data set [2] is GM15850. In words: Antioxidant activity in FRDA patient derived lymphocyte GM15850 assessed as suppression of DEM-induced intracellular ROS levels at 100 nM pre-incubated for 16 hrs followed by DEM addition for 80 mins by DCFH-DA probe based flow cytometry. In kind it is functional, cell-based. Particulars: Homo sapiens. In short, it runs like this: (§1)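 Cells (5 × 10^5) pretreated with compound 16 h at 37 °C, then 5 mM DEM for 80 min. Washed, then 10 μM DCFH-DA in PBS with 20 mM glucose for 25 min at 37 °C in the dark. DCF read on FL1-H, 10,000 events. Median fluorescence given as % of DEM-treated control. Duplicates, three independent runs.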

Data set [3] relates to GM15850. Nature of the data set: Inhibition of DEM-induced collapse of mitochondrial membrane potential in FRDA patient derived lymphocyte GM15850 assessed as intact mitochondrial membrane potential at 100 nM pre-incubated for 16 hrs followed by DEM addition for 120 mins by TMRM dye based flow cytometry (reference value: 91.3 %). In kind it is functional, Homo sapiens. More on the design: scale not given: the % may be the effect or the level left. In short, it runs like this: (§2)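 Cells (5 × 10^5) pretreated with or without compound for 16 h, then 5 mM DEM for 120 min. Stained with 250 nM TMRM in PBS with 20 mM glucose, 15 min at 37 °C in the dark. FL2-H read, 10,000 events, % cells with high TMRM uptake (intact potential). FCCP as uncoupler control. Means ± SEM of independent experiments run in duplicate.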

For data set [4], the system named is GM15850. Nature of the data set: Inhibition of DEM-induced collapse of mitochondrial membrane potential in FRDA patient derived lymphocyte GM15850 assessed as intact mitochondrial membrane potential at 1000 nM pre-incubated for 16 hrs followed by DEM addition for 120 mins by TMRM dye based flow cytometry (reference value: 91.3 %). In kind it is functional, Homo sapiens. More on the design: scale not given: the % may be the effect or the level left. In short, it runs like this: as §2

The subject of data set [5] is GM15850. Nature of the data set: Inhibition of DEM-induced collapse of mitochondrial membrane potential in FRDA patient derived lymphocyte GM15850 assessed as intact mitochondrial membrane potential at 2500 nM pre-incubated for 16 hrs followed by DEM addition for 120 mins by TMRM dye based flow cytometry (reference value: 91.3 %). In kind it is functional, Homo sapiens. More on the design: scale not given: the % may be the effect or the level left. The method in brief: as §2

The test system of data set [6] is GM15850. In words: Inhibition of DEM-induced collapse of mitochondrial membrane potential in FRDA patient derived lymphocyte GM15850 assessed as intact mitochondrial membrane potential pre-incubated for 16 hrs followed by DEM addition for 120 mins by TMRM dye based flow cytometry. In kind it is functional, cell-based. Conditions: Homo sapiens. In short, it runs like this:
as §2

In data set [7] the test system is GM15850. In words: Effect on mitochondrial membrane potential in FRDA patient derived lymphocyte GM15850 incubated for 16 hrs by TMRM dye based flow cytometry. Particulars: human, gm15850, 16 h. In kind it is cell-based.
For data set [8], the system named is GM15850. Nature of the data set: Increase in total intracellular ATP levels in FRDA patient derived lymphocyte GM15850 grown in galactose medium at 1 uM after 48 hrs by luciferin-luciferase reaction based bioluminescence assay relative to control. In kind it is functional, Homo sapiens. In short, it runs like this:
(§3)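 Cells at 2 × 10^5 cells/mL in glucose-free RPMI with 25 mM galactose, 10% dialyzed FBS and 2 mM glutamine. Compound exposure 48 h at 37 °C, 5% CO2. Total ATP read by luciferin-luciferase bioluminescence. Expressed as % of untreated control, mean of at least three independent runs; Student's t-test, p ≤ 0.05 versus vehicle.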

Data set [9] relates to GM15850. Nature of the data set: Increase in total intracellular ATP levels in FRDA patient derived lymphocyte GM15850 grown in galactose medium at 5 uM after 48 hrs by luciferin-luciferase reaction based bioluminescence assay relative to control. In kind it is functional, Homo sapiens. The method in brief:
as §3

Data set [10] has as its system GM15850. In words: Increase in total intracellular ATP levels in FRDA patient derived lymphocyte GM15850 grown in galactose medium at 20 uM after 48 hrs by luciferin-luciferase reaction based bioluminescence assay relative to control. In kind it is functional, Homo sapiens. In short, it runs like this:
as §3

Data set [11] has as its system GM15850. In words: Cytoprotective activity against DEM induced oxidative stress in FRDA patient derived lymphocyte GM15850 assessed as cell viability at 0.5 uM pre-incubated for 16 hrs followed by DEM addition for 6 hrs by calcein AM/EthD-1 staining based flow cytometry. In kind it is functional. Conditions: Homo sapiens. In short, it runs like this: (§4)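 Seeding 5 × 10^5 cells/mL, compound for 16 h at 37 °C, then 5 mM DEM for 6 h. Cells washed, resuspended in PBS with 25 mM galactose. Stained with 0.1 μM calcein AM and 0.1 μM EthD-1, 15 min at 37 °C in the dark. FL1-H/FL2-H read, 10,000 events. Viability relative to DMSO vehicle control.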

Data set [12] concerns GM15850. In words: Cytoprotective activity against DEM induced oxidative stress in FRDA patient derived lymphocyte GM15850 assessed as cell viability at 0.1 uM pre-incubated for 16 hrs followed by DEM addition for 6 hrs by calcein AM/EthD-1 staining based flow cytometry. In kind it is functional. Particulars: Homo sapiens. In short, it runs like this:
as §4

Data set [13] in a line: Stability in bovine liver microsomes assessed as drug recovery at 25 uM after 30 mins in presence of beta-NADPH by HPLC analysis. In kind it is ADME, Bos taurus, Microsome. Conditions: cattle, read-out: Drug recovery. The method in brief: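 Freshly prepared bovine liver microsomes at 1 mg/mL protein in 50 mM phosphate buffer pH 7.4 with 5 mM MgCl2. Compound at 25 μM final, reaction started with 1 mM β-NADPH, 30 min at 37 °C, stopped with propanol. Control was deactivated microsomes without NADPH. Reversed-phase HPLC with fluorene internal standard. Reported as % remaining versus control, quadruplicate.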

The test system of data set [14] is GM15850. Nature of the data set: Antioxidant activity in FRDA patient derived lymphocyte GM15850 assessed as suppression of DEM-induced intracellular ROS levels at 2.5 uM pre-incubated for 16 hrs followed by DEM addition for 80 mins by DCFH-DA probe based flow cytometry. In kind it is functional, cell-based. Particulars: Homo sapiens. The method in brief:
as §1

For data set [15], the system named is GM15850. In words: Antioxidant activity in FRDA patient derived lymphocyte GM15850 assessed as suppression of DEM-induced intracellular ROS levels pre-incubated for 16 hrs followed by DEM addition for 80 mins by DCFH-DA probe based flow cytometry. In kind it is functional, cell-based. Particulars: Homo sapiens. The method in brief:
as §1

Data set [16] deals with GM15850. Nature of the data set: Increase in total intracellular ATP levels in FRDA patient derived lymphocyte GM15850 grown in galactose medium after 48 hrs by luciferin-luciferase reaction based bioluminescence assay. In kind it is functional, cell-based. Particulars: Homo sapiens. In short, it runs like this:
as §3

The source of these data is ChEMBL document CHEMBL4428118, “Optimization of pyrimidinol antioxidants as mitochondrial protective agents: ATP production and metabolic stability” (Bioorg Med Chem, 2016).

The structures appear in SMILES notation. The source made the active and inactive calls. The rule behind the calls is not given here.

As to `CCCCCCCCCCCCCCCCc1nc(N2CCC2)nc(OC(C)C)c1O`, the result in [1], in [2] and in data set [11] was Active. Also, the Activity is 91.5% in [3]; 90.4% in [4]; 87.5% in data set [5]; “Dose-dependent effect” in [6]; “Non-Toxic” in [7]; 106% in [8]. Moreover, the figures for the Activity in data set [9] and in [10] were 109% and 95%, respectively. Also, the result in [12] was inactive. For the same compound, in data set [13], the remaining at 0.5 h, 25 µM turned out to be 76%.

Turning to `CCCCCCCCCCCCCCCCc1nc(N2CCCCC2)nc(OC2CCC2)c1O`, the outcome in data set [1], in data set [2], in [11] and in [12] was inactive. The outcome in [14] was Active. In addition, the Activity result in data set [15] is “Dose-dependent effect”; in [3] it was 7.8%; in data set [4] it was 32.4%; in data set [5] it was 62.3%; in data set [6] it was “Dose-dependent effect”; in data set [7], “Non-Toxic”. Besides, the Activity in data set [8] amounted to 99%; in data set [9], 106%; in [10] it was 100%. Besides, the remaining at 0.5 h, 25 µM in [13] was determined as 72%.

For `CCCCCCCCCCCCCCCCc1nc(N2CCC2)nc(OCC)c1O`, the outcome in data set [1], in data set [2] and in data set [11] was Active. Besides, the Activity in data set [3] is 88.9%; in data set [4] it was 87.6%; in [5], 88%; in data set [6], “Dose-dependent effect”; in data set [7], “Non-Toxic”; in [8] it was 100%. Besides, the Activity in [9] was 108%; in data set [10], 96%. Besides, the result in data set [12] was inactive. In addition, the remaining at 0.5 h, 25 µM in data set [13] was found to be 54%.

Take `CCCCCCCCCCCCCCCCc1nc(N2CCC2)nc(OC)c1O`: the result in data set [1], in data set [2] and in data set [11] was Active. Besides, the Activity is 90.5% in data set [3]; 88.8% in data set [4]; 86.8% in [5]; “Dose-dependent effect” in data set [6]; “Non-Toxic” in data set [7]; 102% in data set [8]. Besides, the figures for the Activity in data set [9] and in [10] were 109% and 74%, respectively. Also, in data set [12], the result was inactive. For the same compound, the remaining at 0.5 h, 25 µM in [13] was 58%.

As for `CCCCCCCCCCCCCCCCc1nc(N2CCC2)nc(OC2CCC2)c1O`, the result in data set [1], in [2], in [11] and in data set [12] was inactive. Further, in [14], the result was Active. The Activity result in [15] was “Dose-dependent effect”; in [3] it was 55%; in [4], 66.6%; in data set [5], 83.4%; in data set [6], “Dose-dependent effect”; in [7] it was “Non-Toxic”. Further, the Activity in data set [8] stood at 98%; in data set [9], 112%; in data set [10], 103%. The remaining at 0.5 h, 25 µM in data set [13] came to 65%.

Regarding `CCCCCCCCCCCCCCCOc1nc(N2CCC2)nc(C)c1O`, the result in [1], in data set [2] and in data set [11] was Active. For the same compound, the Activity in data set [3] was 88.9%; in [4], 82.7%; in data set [5] it was 77.2%; in [6], “Dose-dependent effect”; in data set [7], “Non-Toxic”; in [8], 96%. The Activity was 68% in data set [9], 11% in data set [10] and “Dose-dependent effect” in [16]. In [12], the result was inactive. Further, the remaining at 0.5 h, 25 µM in [13] is 62%.

`CCCCCCCCCCCCCCCCc1nc(N2CCC2)nc(C)c1O`: the result in data set [1], in data set [2] and in data set [11] was Active. Moreover, the Activity in data set [3] is 91.1%; in data set [4] it was 86.5%; in data set [5], 83.3%; in data set [6], “Dose-dependent effect”; in data set [7] it was “Non-Toxic”; in [8], 109%. Further, the Activity in [9] is given as 98%; in [10], 60%. Besides, the outcome in data set [12] was inactive. The remaining at 0.5 h, 25 µM in [13] amounted to 57%.

Turning to `CCCCCCCCCCCCCCCCc1nc(N(C)C)nc(OC)c1O`, the outcome in data set [1] and in [2] was Active. The Activity is 92% in data set [3]; 88.3% in [4]; 85.8% in data set [5]; “Dose-dependent effect” in [6]; “Non-Toxic” in data set [7]; 115% in data set [8]. The values for the Activity in data set [9] and in [10] were 107% and 88%, respectively. Further, the outcome in data set [12] was inactive. Moreover, the remaining at 0.5 h, 25 µM in data set [13] was 46%.

Take `CCCCCCCCCCCCCCCCc1nc(N2CCCC2)nc(OC2CCC2)c1O`: the outcome in [1], in [2], in data set [11] and in data set [12] was inactive. Moreover, the result in data set [14] was Active. The Activity result in [15] is “Dose-dependent effect”; in data set [3], 42.5%; in data set [4] it was 52.3%; in data set [5], 70.4%; in data set [6], “Dose-dependent effect”; in [7] it was “Non-Toxic”. In addition, the Activity was 98% in data set [8], 107% in data set [9] and 102% in [10]. Moreover, the remaining at 0.5 h, 25 µM in data set [13] came out at 72%.
